Experimental data gathered from unrelated publications.
Lines come from different studies, so protocols differ.
Target: Cyclin-dependent kinase 11A (CDK11A, Homo sapiens, UniProt Q9UQ88)
Observed: binding
One construct used (Q9UQ88 1-783): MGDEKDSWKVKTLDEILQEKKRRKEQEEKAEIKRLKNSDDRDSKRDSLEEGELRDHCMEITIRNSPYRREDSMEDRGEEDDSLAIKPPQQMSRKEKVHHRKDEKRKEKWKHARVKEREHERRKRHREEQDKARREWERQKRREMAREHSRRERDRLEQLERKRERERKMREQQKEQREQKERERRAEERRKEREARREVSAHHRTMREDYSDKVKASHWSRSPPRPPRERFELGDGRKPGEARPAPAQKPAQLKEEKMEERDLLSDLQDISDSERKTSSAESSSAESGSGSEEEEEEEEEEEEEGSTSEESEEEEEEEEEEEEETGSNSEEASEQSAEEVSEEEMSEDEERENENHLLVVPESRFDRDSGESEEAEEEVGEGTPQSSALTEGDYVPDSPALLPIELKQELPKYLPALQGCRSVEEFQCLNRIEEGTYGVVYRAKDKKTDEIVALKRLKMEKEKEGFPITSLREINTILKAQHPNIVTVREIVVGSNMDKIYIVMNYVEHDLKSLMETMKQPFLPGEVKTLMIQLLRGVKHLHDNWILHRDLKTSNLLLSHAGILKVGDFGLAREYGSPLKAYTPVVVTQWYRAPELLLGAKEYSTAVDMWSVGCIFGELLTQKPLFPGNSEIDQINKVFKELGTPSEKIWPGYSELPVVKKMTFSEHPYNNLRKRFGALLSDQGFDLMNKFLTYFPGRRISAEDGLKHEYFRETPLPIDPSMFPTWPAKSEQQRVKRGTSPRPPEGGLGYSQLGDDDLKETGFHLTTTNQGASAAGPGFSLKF

CN1CCN(c2cnc3c(C4CCN(C(=O)c5ccc(OC(F)(F)F)cc5N)CC4)ncnc3c2)CC1
remaining binding (competition with immobilised ligand; 1 µM): 61%

COc1ccnn2ncc(-c3ccnc(N(C)C)n3)c12
remaining binding (1 µM): 100%

O=C(NCCCN1CCOCC1)c1ccc(Nc2ncc(Cl)c(-c3ccc(Cl)s3)n2)cc1
remaining binding (competition with immobilised ligand; 1 µM): 23%

c1cncc(-c2cccc(Nc3nccc(NC4CCCCC4)n3)c2)c1
remaining binding (competition with immobilised ligand; 10 µM): 98%

F[C@@H]1CCN(c2nccc(-c3cnn4ncccc34)n2)C1
remaining binding (1 µM): 100%

CCC(=O)N[C@@H]1CC[C@H](C(=O)N(C)c2ccc(-c3nc4ccccc4o3)cc2)C1
remaining binding (competition with immobilised ligand; 1 µM): 100%

C[C@H]1CCN(c2nccc(-c3cnn4ncccc34)n2)C1
remaining binding (1 µM): 81%

NS(=O)(=O)c1cc(NC(=O)C2(c3ccccc3Cl)CC2)ccc1Oc1cccc(Cl)c1
remaining binding (competition with immobilised ligand; 1 µM): 73%

CC1CCCN1c1nccc(-c2cnn3ncccc23)n1 (centres unmarked)
remaining binding (1 µM): 100%

O=C(NCCCN1CCOCC1)c1ccc(Nc2nccc(-c3cc4ccccc4s3)n2)cc1
remaining binding (competition with immobilised ligand; 1 µM): 56%

COc1cnc(Nc2cccc(S(N)(=O)=O)c2)nc1N1CCN(c2ccccc2)C(=O)C1
remaining binding (competition with immobilised ligand; 1 µM): 100%

CNC(=O)c1ccc(Nc2ncc(C(F)(F)F)c(NCc3nccnc3N(C)S(C)(=O)=O)n2)cc1
remaining binding (competition with immobilised ligand; 0.1 µM): 77%

CN(c1nccc(-c2cnn3ncccc23)n1)C1CC1
remaining binding (1 µM): 100%

CC(=O)N1CCC(c2ccc(C(=O)NC3=NCCN3)cc2C(F)(F)F)CC1
remaining binding (competition with immobilised ligand; 1 µM): 100%

O=C(NCC1CCOCC1)c1n[nH]cc1NC(=O)c1c(F)cccc1F
remaining binding (competition with immobilised ligand; 1 µM): 91%

C[C@@H](c1ccc(-n2cnc3c(N)ncnc32)cc1)N1CCc2nn(C)c(Cc3ccccc3)c2C1=O
remaining binding (competition with immobilised ligand; 0.1 µM): 100%

N[C@H]1CCN(c2nccc(-c3cnn4ncccc34)n2)C1
remaining binding (1 µM): 82%

C=CC(=O)N1CCC(C(=O)NCC(=O)N2CCN(c3nc(-c4cnc(N)nc4C(F)F)nc(N4CCOCC4)n3)CC2)CC1
remaining binding (competition with immobilised ligand; 1 µM): 97%

O=C(c1ccc(Nc2ncc(Cl)c(-c3cc4ccccc4s3)n2)cc1)N1CCC(N2CCCC2)CC1
remaining binding (competition with immobilised ligand; 1 µM): 85%

O=C(NCc1ncc(C(F)(F)F)cc1Cl)c1ccc2c(c1)C1(CCS(=O)(=O)CC1)[C@@H](C1CC1)N2S(=O)(=O)c1ccc(F)cc1
remaining binding (competition with immobilised ligand; 1 µM): 100%
